Tests used:
[1] = test system: human SMA patient fibroblasts; conditions: commercially available GSK-3 inhibitors; cited from earlier work
[2] = test system: primary immature cortical neurons; assay: Oxidative stress; type: cell-based
Summary of the method: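 Primary cortical neurons were exposed to test compound (20 μM) with or without homocysteic acid (HCA, 5 mM), which depletes glutathione. Survival was read by MTT assay after 48 h and expressed as percent of the no-inhibitor control, mean ± SEM. Live/dead staining with calcein AM and ethidium homodimer was done in parallel.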

PKCβ2 = PKCβ2 (Homo sapiens, UniProt P05771); assay: Kinase inhibition assay; type: biochemical
GSK-3 = GSK-3 inhibition in the presence of 10 µM ATP; type: biochemical; conditions: read-out: GSK-3 IC50; tested in the presence of 10 µM ATP
[3] = test system: human SMA patient fibroblasts; assay: SMN protein level in SMA patient fibroblasts by western blot; type: cell-based; conditions: 72 h
Summary of the method: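 Fibroblasts from SMA patients were exposed to test compound (20, 25 or 30 μM) or DMSO vehicle for 72 h. SMN protein was assessed by Western blot and quantified from three separate experiments.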

Δ7 SMA KO mouse [4] = assay: Δ7 SMA KO neonatal mouse model: survival, body weight, tolerability; type: in vivo
Δ7 SMA KO mouse [5] = assay: Δ7 SMA KO mouse model: negative geotaxis test; type: in vivo; conditions: 75 mg/kg once a day
Δ7 SMA KO mouse [6] = assay: Δ7 SMA KO mouse model: tube test; type: in vivo; conditions: 75 mg/kg once a day; postnatal day 6, 8, 10 and 12

PKCβ2, sequence (P05771 1-673 isoform P05771-2): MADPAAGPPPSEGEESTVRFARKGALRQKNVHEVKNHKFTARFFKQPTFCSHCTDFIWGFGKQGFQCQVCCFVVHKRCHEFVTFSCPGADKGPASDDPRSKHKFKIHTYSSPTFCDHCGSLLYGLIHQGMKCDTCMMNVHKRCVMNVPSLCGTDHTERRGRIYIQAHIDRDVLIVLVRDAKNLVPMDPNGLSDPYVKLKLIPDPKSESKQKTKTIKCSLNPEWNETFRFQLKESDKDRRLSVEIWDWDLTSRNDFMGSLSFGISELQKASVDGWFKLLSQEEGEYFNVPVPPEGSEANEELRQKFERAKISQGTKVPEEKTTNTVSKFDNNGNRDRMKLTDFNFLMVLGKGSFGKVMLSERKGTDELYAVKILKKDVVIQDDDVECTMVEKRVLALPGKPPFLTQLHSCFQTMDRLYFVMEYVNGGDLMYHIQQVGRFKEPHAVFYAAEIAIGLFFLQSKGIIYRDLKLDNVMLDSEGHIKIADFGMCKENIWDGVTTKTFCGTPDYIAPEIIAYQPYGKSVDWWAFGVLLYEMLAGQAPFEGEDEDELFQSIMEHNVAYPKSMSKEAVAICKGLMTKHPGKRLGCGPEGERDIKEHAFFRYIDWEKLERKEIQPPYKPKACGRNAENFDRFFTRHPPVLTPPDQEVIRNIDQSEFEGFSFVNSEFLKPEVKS

## O=C1Cc2c([nH]c3ccc([N+](=O)[O-])cc23)-c2ccccc2N1 [alsterpaullone]
[1]
  elevation of SMN levels in vitro: shown to elevate SMN levels in vitro

## COc1ccc(CNC(=O)Nc2ncc([N+](=O)[O-])s2)cc1 [AR-A014418, reference compound]
[2]; HCA 5 mM, MTT assay
  protection in the HCA oxidative stress model: provided some protection
[1]
  elevation of SMN levels in vitro: shown to elevate SMN levels in vitro

## CHIR98014
[1]
  elevation of SMN levels in vitro: shown to elevate SMN levels in vitro

## Cn1cc(C2=C(c3coc4ccccc34)C(=O)NC2=O)c2cc(Br)ccc21 [BIP-135, 3-(5-bromo-1-methyl-1H-indol-3-yl)-4-(benzofuran-3-yl)pyrrole-2,5-dione]
PKCβ2
  IC50: 219 nM
GSK-3
  IC50: […]
[3]; 25 µM, western blot
  increase in SMN levels compared to vehicle treated cells: […]
[3]; higher concentrations
  toxicity in SMA patient fibroblasts (bell-shaped dose-response): some toxicity at higher concentrations
[2]; 20 µM, HCA 5 mM, MTT assay, HCA alone approximately 25 percent survival
  protection of HCA-treated cortical neurons (survival): about 80%
[2]; HCA 5 mM, MTT assay
  protection in the HCA oxidative stress model: able to protect at a lower concentration
[2]; absence of HCA
  toxicity to neurons exposed to compound alone: No significant toxicity
Δ7 SMA KO mouse [4]; 75 mg/kg IP, 100% DMSO as vehicle
  tolerability / toxicity in SMA KO animals: did not appear to be toxic and was well-tolerated
Δ7 SMA KO mouse [4]; 75 mg/kg once a day, p = 0.0435, after around P6
  effect on SMA KO body weight versus vehicle: showed an improvement in body weight
Δ7 SMA KO mouse [5]
  overall motor function (geotaxis and tube test): did not improve the overall motor function
Δ7 SMA KO mouse [5]; P12, p = 0.0315
  percent of KO mice that completed the geotaxis test: more KO animals treated with BIP-135 completed the geotaxis test
Δ7 SMA KO mouse [5]; p = 0.0683
  latency to complete the negative geotaxis test: no significant treatment effects
Δ7 SMA KO mouse [6]
  tube test parameters (time hanging, number of pulls, hind-limb strength score, tube test score): no significant treatment effect

— publication PMC3279955 (ACS chemical neuroscience, 2012)
